Shown is part of a subset that was picked to be rich in hits.
S1P4 ag: activates the human S1P4 receptor | O95977 | S1P4-expressing cell line, agonist reporter assay | activation, % at 4.98 µM | actives 0.35% (n = 220,000) | AID 1509; in the data active = activation above about 11%;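 also: 0% = DMSO vehicle and 100% = reference agonist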
Target sequence (O95977 whole entry, looked up): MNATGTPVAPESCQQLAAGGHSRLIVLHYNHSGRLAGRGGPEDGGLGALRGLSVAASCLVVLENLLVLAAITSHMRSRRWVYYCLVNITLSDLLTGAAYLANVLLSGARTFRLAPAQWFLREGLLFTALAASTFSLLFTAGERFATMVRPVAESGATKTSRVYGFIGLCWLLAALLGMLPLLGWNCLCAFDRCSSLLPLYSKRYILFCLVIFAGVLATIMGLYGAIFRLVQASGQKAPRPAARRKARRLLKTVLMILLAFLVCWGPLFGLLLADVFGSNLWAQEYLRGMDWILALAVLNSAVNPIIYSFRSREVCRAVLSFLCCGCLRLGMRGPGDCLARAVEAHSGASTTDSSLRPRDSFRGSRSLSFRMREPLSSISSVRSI
Mdm2 ligase inh: inhibitors of human Mdm2 E3 ubiquitin ligase | cell-based MDM2 ubiquitination luciferase reporter, 2 h; 0 = plate control, 100 = twice control, blank-subtracted | signal enhancement, % at 5 µM | actives 0.11% (n = 210,000);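 active = signal enhancement of 30% or more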;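 also: luminescence tracks abundance of the self-degrading MDM2-luciferase fusion protein; higher signal means inhibition of MDM2 E3 ligase activity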
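test system = mammalian cells stably expressing self-ubiquitinating, self-degrading MDM2 E3–luciferase fusion | quantity = 2000 cells/well | incubation = cell settling 4 h, compound treatment 2 h, both 37 °C | signal = luminescence with SteadyLite reagent, 15 min at room temperature | evaluation = % enhancement relative to plate controls after blank subtraction | benchmarks = plate controls and plate blanks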
S1P4 antag: human S1P4 receptor antagonism. S1P4-expressing cells, antagonist mode, reporter read-out. inhibition, % at 4.98 µM. actives 0.26% (n = 220,000). AID 1510; in the data active = inhibition above about 29%;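 also: 0% = wells stimulated with agonist and 100% = vehicle wells without agonist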
Lmaj promast: reduces viability of Leishmania major promastigotes | resazurin fluorescence viability | inhibition, % at 10 µM | actives 9% (n = 200,000) | AID 1063; in the data active = inhibition above about 50%;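 also: promastigotes grown with compound for 44 hours at 28 °C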
S1P3 antag: antagonists of human S1P3 receptor | CHO S1P3 NFAT-BLA reporter, FRET fluorescence, antagonist mode | inhibition, % at 4.98 µM | actives 0.27% (n = 170,000) | Q99500;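 active = inhibition above the plate cutoff, the mean inhibition of test wells on that plate plus 3 SD, cut at about 28% in these data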;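 also: cells challenged with S1P at its EC80 of 0.8 µM; blue over green emission ratio from cleaved BLA substrate after 4 h stimulation; 0% = S1P-stimulated wells and 100% = unstimulated DMSO-only wells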
* marks the source's active call; other numbers are inactive results; / = no result given.

SMILES	S1P4 ag	Mdm2 ligase inh	S1P4 antag	Lmaj promast	S1P3 antag
Cc1ccccc1C(=O)Nc1ccc(C(=O)N/N=C/c2ccc(O)c(Br)c2)cc1	-1.9	-19.6	-31.2	-10.7	-9.2
CCOc1ccc(S(=O)(=O)N(CC)CC)cc1NS(=O)(=O)c1ccc(F)c(F)c1F	-1.9	-0.3	2.7	60.0*	-13.8
O=C(NCCc1c[nH]c2ccccc12)C(=O)NCC(c1ccco1)N1CCN(c2ccccc2F)CC1 (stereo unspecified)	-0.9	-17.3	-85.1	75.6*	-3.5
O=C(CCC1CCCC1)N1CCC(N2CCCCCC2)CC1	1.1	-14.3	-3.2	91.0*	-13.7
CCn1c(=S)sc2c(=O)n(-c3ccccc3)c(SC)nc21	1.3	4.5	-19.4	87.1*	/
CCNC(=O)/C(C#N)=C/c1c(N2CCOCC2)nc2ccccn2c1=O	1.1	-0.4	-4.6	-4.6	3.1
CCOc1cc(/C=C/C(=O)OCC(=O)NC2CCS(=O)(=O)C2)ccc1OCc1ccccc1 (stereo unspecified)	0.1	-7.3	-9.9	11.0	-10.2
Cc1ccc2cc(CN(Cc3ccco3)C(=S)NCC3CCCO3)c(=O)[nH]c2c1 (stereo unspecified)	1.7	-8.0	-14.6	12.2	-2.2
CCC(=O)NC(c1ccc(N(C)C)cc1)c1c(O)ccc2ccccc12 (stereo unspecified)	-0.8	-8.7	-14.2	100.0*	-8.6
CCN=c1sc2ccccc2n1CC(O)COc1ccccc1 (stereo unspecified)	0.7	-9.6	-17.5	99.5*	/
CCN=C1SC(CC(=O)NC(C)c2ccccc2)C(=O)N1CC (stereo unspecified)	-0.7	-18.6	5.2	5.5	0.1
CCOC(=O)c1c(C2CC2)csc1NC(=O)COC(=O)c1cc(OC)c(OC)cc1[N+](=O)[O-]	-2.0	-4.3	1.1	90.8*	-2.0
O=C(Nc1sc2c(c1C(=O)O)CCC2)c1cccs1	0.2	-1.8	-29.8	-1.4	-14.8
c1cn(-c2ncnc3sc4c(c23)CCCC4)cn1	-2.0	-26.5	10.3	4.1	-4.9
Cc1ccccc1NC(=O)c1cc(C(=O)c2cc(Cl)ccc2O)cn(-c2ccccc2C)c1=O	0.9	1.5	5.2	60.9*	0.2
O=C(O)c1ccccc1NS(=O)(=O)c1cccc2cccnc12	-3.5	-11.8	-6.4	-1.4	-7.1
O=C1C(NS(=O)(=O)c2cccs2)=C(N2CCOCC2)C(=O)c2ccccc21	-0.5	-3.5	-3.6	/	-15.0
COc1ccc(C2C(C#N)=C(N)N(c3sc4c(c3C#N)CCCC4)C3=C2C(=O)CC(C)(C)C3)cc1 (stereo unspecified)	-2.2	2.8	-31.2	82.5*	/
CCOc1ccc(/C=C2/C(=O)N(c3ccc(OC)cc3)C(=S)N2CC(=O)OC)cc1OCC	-1.2	/	-5.6	24.0	/
CCOc1nc(N=C(N)N)nc2c(C)cccc12	2.6	-11.5	-6.5	99.9*	/
N#C/C(=C\c1ccco1)c1nc2ccccc2s1	-0.6	-30.4	-7.4	-6.3	6.7
Cc1ccc(SCC(=O)N2CCN(c3ccccn3)CC2)cc1	-0.4	-9.2	-9.8	/	0.5
O=C1/C(=C\c2ccco2)SC(=S)N1C1CCS(=O)(=O)C1 (stereo unspecified)	-0.8	-17.1	-10.4	/	-13.6
O=C(c1ccc(Cl)cc1)N1CCN(c2ccc([N+](=O)[O-])c(NCc3cccnc3)c2)CC1	-1.1	/	-1.2	84.9*	/
Cc1ccc(Cl)cc1NC(=O)COC(=O)C1CC1	-0.2	-10.0	-17.2	-5.6	-15.1
SMILES	S1P4 ag	Mdm2 ligase inh	S1P4 antag	Lmaj promast	S1P3 antag
O=C(CNC(=S)NC(=O)c1ccc(Cl)cc1)c1ccccc1	1.7	10.9	-24.1	88.4*	-5.0
CN(C)c1cc[n+](CC(=O)Nc2ccc(OC(F)F)cc2)cc1	-0.8	-5.8	9.9	/	-24.9
c1cncc(-c2nc(NCC3COc4ccccc4O3)c3ccccc3n2)c1 (stereo unspecified)	-1.1	-11.1	-9.2	77.0*	/
OC(CNC1CCCC1)COc1c(F)cc(Br)cc1F (stereo unspecified)	-1.0	-3.2	5.6	93.2*	/
CCOC(=O)C1CCCN(C(=O)c2cc3c(C)nc4ccccc4c3o2)C1 (stereo unspecified)	3.3	-4.8	-13.1	76.6*	15.3
c1ccc(NCc2cccnc2)cc1	-0.9	-24.1	-5.5	13.0	/
CCOC(=O)C1CCN(C(=O)Nc2c(-c3ccccc3)noc2C)CC1	-0.7	-9.1	-20.8	/	4.0
CCS(=O)(=O)NCC(c1cccnc1)N1CCN(c2ccccc2)CC1 (stereo unspecified)	2.4	-5.9	-6.3	38.0	/
O=[N+]([O-])c1ccc(Oc2ccc(Oc3ccc(C(F)(F)F)cn3)cc2)nc1	1.0	-3.6	0.4	/	4.4
CCCN(CCC)S(=O)(=O)c1ccc(C(=O)Nc2cc3oc4ccccc4c3cc2OC)cc1	0.3	7.3	-11.6	-1.4	-23.2
O=C(CC1CC2CCC1C2)Nc1nc(-c2ccccn2)cs1 (stereo unspecified)	-1.7	-12.4	-25.3	100.0*	3.2
CC1=C(C(=O)c2ccccc2)C(c2cn(-c3ccccc3)nc2-c2ccc(Cl)cc2)NC(=S)N1 (stereo unspecified)	3.3	-7.3	1.2	100.2*	/
C/C(=N\Nc1cccc2cccnc12)c1ccccn1	-1.2	-51.7	-15.2	51.3*	-8.4
O=C(c1cc(C2CC2)on1)N1CCN(c2ccc(F)cc2)CC1	-1.4	-2.4	-1.7	-6.1	16.5
C/C(CC1(O)C(=O)N(C)c2ccccc21)=N\O (stereo unspecified)	1.2	-15.7	-6.3	-8.2	-20.9
COc1cccc(C2C(C(=O)Nc3cccnc3)=C(C)Nc3nnnn32)c1OC (stereo unspecified)	0.1	0.8	-10.2	5.1	0.0
COc1ccc(C(NC(=O)C(C)C)c2c(O)ccc3ccccc23)cc1OC (stereo unspecified)	0.1	-4.4	-11.1	99.1*	-15.0
O=C(O)CN1C(=O)/C(=C/C=C/c2ccccc2)SC1=S	-1.0	-2.7	1.6	-10.6	-6.6
CCCOc1ccc(/C(O)=C2/C(=O)C(=O)N(CCN(CC)CC)C2c2ccncc2)cc1 (stereo unspecified)	/	/	/	/	-0.8
COc1ccc(NC(=S)Nc2cccc([N+](=O)[O-])c2)cc1	-2.2	-8.2	0.0	87.4*	/
CC(O)CNCCCOc1ccccc1OCc1ccccc1 (stereo unspecified)	0.2	-5.5	-0.8	98.9*	-14.1
CC(C)CC(C(=O)OCC(=O)c1c(N)n(C)c(=O)n(C)c1=O)N1C(=O)c2ccccc2C1=O (stereo unspecified)	0.9	-4.8	-15.9	57.2*	-13.2
CCc1cc(OCCN(C)C)ccc1Cl	-0.1	-13.3	4.0	5.3	3.7
CCN(CC)S(=O)(=O)c1ccc(OC(C)C)c(NC(=O)c2c3c(nc4ccccc24)CCN(Cc2ccccc2)C3)c1	1.3	-31.4	-7.3	58.4*	-8.6
Cc1ccc(Nc2nc(N)nc(CN3CCC(C)CC3)n2)c(C)c1	-0.1	/	4.9	61.8*	/
CC(/C=N/Nc1nnc(C)c(=O)[nH]1)=C\c1ccccc1	3.2	-14.6	-0.2	5.0	/
O=C(NCc1cccnc1)C(=O)NCC(c1ccco1)N1CCOCC1 (stereo unspecified)	1.3	-2.0	-1.0	-14.4	-14.5
COc1ccc(S(=O)(=O)Nc2ccccc2OC)cc1NC(=O)Cc1cccs1	1.1	2.6	-8.6	100.3*	-8.7

Source: PubChem
